Compound activity from PubChem.
RORa inhibitor – inhibitors of orphan receptor RORA, primary screen, cell-based, luminescence. inhibition, % at 10 µM. actives 0.43% (n = 65,000). CHO-K1 Gal4-RORA LBD luciferase reporter;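 active = inhibition above the mean of all tested compounds plus 3 SD, cut at about 52% in these data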
Target sequence (P35398 whole entry, looked up, the tested form may be a part): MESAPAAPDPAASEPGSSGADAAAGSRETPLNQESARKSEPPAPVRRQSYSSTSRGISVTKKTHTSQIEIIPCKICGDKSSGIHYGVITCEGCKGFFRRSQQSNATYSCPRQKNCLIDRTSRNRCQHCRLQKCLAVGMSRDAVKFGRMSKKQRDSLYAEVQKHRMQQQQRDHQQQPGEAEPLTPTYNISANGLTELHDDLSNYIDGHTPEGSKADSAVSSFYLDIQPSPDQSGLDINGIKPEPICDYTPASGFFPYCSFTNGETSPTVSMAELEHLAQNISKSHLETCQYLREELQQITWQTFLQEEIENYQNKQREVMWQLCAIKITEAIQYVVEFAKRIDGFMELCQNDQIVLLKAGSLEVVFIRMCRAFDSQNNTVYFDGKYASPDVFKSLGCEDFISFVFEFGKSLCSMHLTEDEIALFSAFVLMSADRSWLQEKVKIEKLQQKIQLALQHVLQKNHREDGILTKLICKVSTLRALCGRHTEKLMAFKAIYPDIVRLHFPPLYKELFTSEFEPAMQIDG
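Test system: CHO-K1 cells with Gal4-hRORA LBD fusion and pG5-luc reporter / Compound: single concentration per compound, 10 µM final / Schedule: 20 h compound treatment, 37 °C / Signal: luminescence from basal luciferase reporter expression / Read-out: % inhibition / Control set: mock-transfected cells as 100%, +RORA DMSO cells as 0% / Replicates: tested once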
Hits are given with their value. This excerpt belongs to a sample that is enriched for hits.

How did CCCCc1ccc(NC(=O)C2CCCO2)cc1 (stereo not drawn) do in these assays?
RORa inhibitor: inactive

Results for CC#CCCCC(=O)Nc1cccc(C(=O)O)c1 ?
RORa inhibitor: inactive

Results for CC(C)[C@H](NC(=O)[C@@H]1CSCN1C(=O)OC(C)(C)C)C(=O)NCC1CCC(C(=O)O)CC1 (stereo partly drawn) ?
RORa inhibitor: inactive

How did CCOc1ccc(-c2cc(CCCC(=O)NCCCOC)no2)cc1 do in these assays?
RORa inhibitor: 58

Results for Cc1ccc2c(=O)c(CN(C)C3CCN(C)CC3)c(C)[nH]c2c1C ?
RORa inhibitor: inactive

Results for CCCCNc1cc(=O)n(C)c(=O)[nH]1 ?
RORa inhibitor: inactive

What do the screens show for `COc1ccc(S(=O)(=O)Nc2nnc(C(C)(C)C)s2)cc1`?
RORa inhibitor: inactive

Results for Cc1nc2cc(NC(=O)NCCC3=CCCCC3)ccc2o1 ?
RORa inhibitor: inactive

How did Cc1cc(C)n(Cc2ccc(C(=O)NCCC3=CCCCC3)o2)n1 do in these assays?
RORa inhibitor: inactive

Results for O=C1/C(=C/Nc2ccc3c(c2)OCO3)CCc2ccccc21 ?
RORa inhibitor: 72

Results for O=C(Cn1cnc2ccccc21)OCC(=O)N1CCc2ccccc2C1 ?
RORa inhibitor: inactive

Results for Cn1c(=O)cc(OCCCC(=O)NCc2ccc3c(c2)OCO3)c2ccccc21 ?
RORa inhibitor: inactive

What do the screens show for `CCC(=O)N1CCc2cc(S(=O)(=O)N3CCc4ccccc4C3)ccc21`?
RORa inhibitor: inactive

What do the screens show for `CCS(=O)(=O)N1CCCC(c2nc(-c3cccc(OC)c3)no2)C1` (stereo not drawn)?
RORa inhibitor: inactive

How did CC1CCc2ccccc2N1C(=O)c1cccs1 (stereo not drawn) do in these assays?
RORa inhibitor: inactive

Results for O=C(CN(Cc1ccco1)C(=O)CNS(=O)(=O)c1ccc(Cl)cc1)NCc1ccc(F)cc1 ?
RORa inhibitor: inactive

How did O=C1c2ccccc2S(=O)(=O)N1Cc1nc2ccccc2s1 do in these assays?
RORa inhibitor: 54

Results for CSc1ccc(CNc2ccccn2)cc1 ?
RORa inhibitor: inactive

What do the screens show for `CSCCC(NC(=O)c1ccco1)C(=O)O` (stereo not drawn)?
RORa inhibitor: inactive

How did O=C(Cc1ccccc1)Nc1nc(-c2cccs2)cs1 do in these assays?
RORa inhibitor: inactive

Results for O=C(NCc1ccc2c(c1)OCO2)C1CC(=O)N(c2ccc(O)cc2)C1 (stereo not drawn) ?
RORa inhibitor: inactive

How did COc1ccc(-c2nc(CSCC(=O)N3CCc4ccccc43)c(C)o2)cc1OC do in these assays?
RORa inhibitor: inactive

What do the screens show for `COc1ccc(OCCCSc2ncccn2)cc1`?
RORa inhibitor: inactive

What do the screens show for `Cc1ccc(C)n1/N=C1/NC(=O)CS1`?
RORa inhibitor: inactive

Results for CCOC(=O)c1c(C)[nH]c(C(=O)C(C)OC(=O)c2cccc(OCc3c(C)noc3C)c2)c1C (stereo not drawn) ?
RORa inhibitor: 56

What do the screens show for `COc1cc(C(=O)NC2=NCCS2)ccc1OCc1c(C)noc1C`?
RORa inhibitor: inactive

How did Cc1nnc(Sc2nc(Sc3nnc(C)s3)nc(N3CCN(C)CC3)n2)s1 do in these assays?
RORa inhibitor: 93

Results for CCC1CCCCN1S(=O)(=O)c1ccc(C(=O)Nc2nnc(-c3cccs3)o2)cc1 (stereo not drawn) ?
RORa inhibitor: inactive

What do the screens show for `Cc1cccc(-n2c(CNC(=O)c3ccccc3)nnc2SCC(=O)Nc2nccs2)c1`?
RORa inhibitor: inactive

How did COc1ccc(C(O)P(=O)(O)CCc2ccccc2)cc1 (stereo not drawn) do in these assays?
RORa inhibitor: inactive

How did Cc1ccc(-n2ncc3c(N4CCC(C(N)=O)CC4)ncnc32)c(C)c1 do in these assays?
RORa inhibitor: inactive

How did O=S1(=O)C=C(Sc2nc3ccccc3s2)c2ccccc21 do in these assays?
RORa inhibitor: 88

How did Cc1ccc2nc(Nc3ncc4c(n3)CCCC4=O)nc(C)c2c1 do in these assays?
RORa inhibitor: inactive

Results for Cc1csc2ncc(C(=O)Nc3ccc4c(c3)OCCO4)c(=O)n12 ?
RORa inhibitor: inactive

Results for CCOC(=O)c1c(C)[nH]c(C)c1C(=O)CSc1nnc(-c2ccncc2)n1C ?
RORa inhibitor: inactive

Results for CCc1cc2c(=O)c(-c3cscn3)coc2c(CN(C)C)c1O ?
RORa inhibitor: inactive

Results for COc1ccc(Cn2c(C3CC3)nc3ccc(NC(=O)c4ccco4)cc3c2=O)cc1 ?
RORa inhibitor: inactive

How did c1ccc(-c2onc3cc4c(cc23)OCCO4)cc1 do in these assays?
RORa inhibitor: inactive

What do the screens show for `Cc1cc(C)nc(SC2=CS(=O)(=O)c3ccccc32)n1`?
RORa inhibitor: 65

Results for O=C(Nc1ccc(N2CCOCC2)c(Cl)c1)c1ccc(Br)o1 ?
RORa inhibitor: inactive

What do the screens show for `O=C(Nc1ccc(Cc2ccncc2)cc1)c1ccco1`?
RORa inhibitor: inactive

Results for Cc1cccc2c1NC(C)CC2C (stereo not drawn) ?
RORa inhibitor: inactive

What do the screens show for `CC(=O)NC(Cc1ccccc1)C(=O)NC1CCN(C(=O)NC2CCCCC2)CC1` (stereo not drawn)?
RORa inhibitor: inactive

What do the screens show for `CCOC(=O)C1=Nc2ccccc2C1=[N+]=[N-]`?
RORa inhibitor: 76

What do the screens show for `c1cncc(Oc2cccc(Oc3cccnc3)c2)c1`?
RORa inhibitor: inactive

Results for O=C(Nc1ccc2c(c1)OCO2)c1cccc(F)c1 ?
RORa inhibitor: inactive

How did Cc1nnc2c3cnn(-c4ccc(Cl)cc4)c3ncn12 do in these assays?
RORa inhibitor: inactive

Results for Cc1ccc(S(=O)(=O)N(C)Cc2ccc(-c3nnc4n3CCC4)cc2)cc1 ?
RORa inhibitor: inactive

What do the screens show for `Cc1c(NC(=O)CCC(=O)N2CCCCC2)c(=O)n(-c2ccccc2)n1C`?
RORa inhibitor: inactive

What do the screens show for `Nc1cccc(-c2nc3ccc(N)cc3s2)c1`?
RORa inhibitor: 56.7

How did O=C(NC1CCCC1)C1C2C=CC(C2)C1C(=O)N1CCOCC1 (stereo not drawn) do in these assays?
RORa inhibitor: inactive

What do the screens show for `CCOCCn1c(CN(Cc2ccccc2)Cc2ccccc2)nc2c1c(=O)n(C)c(=O)n2C`?
RORa inhibitor: inactive

What do the screens show for `COc1ccc(O)c(C(=O)CC(=O)c2ccc(F)cc2)c1`?
RORa inhibitor: 58

How did CSC1=C(C#N)C(C)CC(=O)N1 (stereo not drawn) do in these assays?
RORa inhibitor: inactive

How did CCS(=O)(=O)n1nc(-c2ccccc2)cc1N do in these assays?
RORa inhibitor: inactive

How did CC1=CCC(COC(=O)Nc2ccccc2)CC1 (stereo not drawn) do in these assays?
RORa inhibitor: inactive

What do the screens show for `COc1ccc2c(-c3ccccc3)cc3nnnn3c2c1`?
RORa inhibitor: inactive

Results for CC(C)(C)n1ncc2c(=O)n(CC(=O)NCc3ccc(F)cc3)cnc21 ?
RORa inhibitor: inactive

Results for c1ccc(-c2nc(N3CCCCCC3)c3ccccc3n2)nc1 ?
RORa inhibitor: 79

What do the screens show for `CC(=O)N1CCc2cc(S(=O)(=O)NCCC3=CCCCC3)ccc21`?
RORa inhibitor: 57

How did O=C(Nc1ccc2nc3n(c(=O)c2c1)CCCCC3)c1ccccn1 do in these assays?
RORa inhibitor: inactive

What do the screens show for `O=C1CCC/C1=c1\s/c(=C\c2cccnc2)c(=O)n1-c1ccccc1`?
RORa inhibitor: inactive

Results for N#Cc1cccc2cnccc12 ?
RORa inhibitor: inactive

How did CCN(c1ccccc1)c1ncnc2c1cnn2-c1ccccc1 do in these assays?
RORa inhibitor: inactive

How did O=C(Cc1cccs1)Nc1nc2ccccc2s1 do in these assays?
RORa inhibitor: inactive
